Pf gametocyte: late stage P. falciparum gametocyte viability inhibitors, primary screen, ATP luminescence, HTS. 150,000 tested, 0.065% active. inhibition, % at 10.9 µM. P. falciparum stage V gametocytes, 24 h. AID 743093, 2013;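 active means inhibition above the mean plus 3 SD of compounds within the control limits, set per campaign, cut at about 38% in these data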;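 further: 0% = DMSO wells and 100% = medium only without gametocytes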
ROMK primary: ROMK potassium channel modulators, primary screen, cell-based, thallium flux, MLSMR library. B-score at 10 µM. Tet-inducible ROMK, thallium flux fluorescence; actives lie on both sides. 130,000 tested, 2% active. ATP-sensitive inward rectifier potassium channel 1 (Homo sapiens), P48048;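 active means signal ratio slope over the read window, or its plate-corrected B-score, at least 3 SD from the plate mean, either direction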;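 further: B-score of the F/F0 ratio slope over 7 to 12 s after thallium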
Calb biofilm kill: clotrimazole potentiators killing C. albicans biofilm, primary screen, 4-compound mixtures. AID 1242, 2008. inhibition, % at 7.6 µM. 120,000 tested, 0.02% active. C. albicans biofilm persisters + clotrimazole, fluorescence viability; primary screen in compound mixtures of four per well;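 further: compounds exposed to preformed 24 h biofilms for 48 h; 0% = untreated biofilm control and 100% = clotrimazole plus chlorhexidine kill blank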
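Incubation: 24 h biofilm formation, then 48 h compound exposure, 37 °C | Material: C. albicans biofilms | Buffer or medium: RPMI/MOPS medium, pH 7.0 | Measured by: 2-h Alamar Blue fluorescence, 535/590 nm excitation/emission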
ROMK hit retest: ROMK channel modulator hit retest, confirmation, cell-based, thallium flux, duplicate, resupplied hits | shares compounds with ROMK primary | fluorescence ratio; hits give low values | normalized thallium flux (F/F0 slope) at 10 µM | 3,000 tested, 54% active;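 active means Flux at 10 µM at least 3 SD below or above vehicle control mean in one or both replicates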
* = called active by the depositor; ? = inconclusive; · = no result given. The entries come from a sample that favours hits as a whole.

SMILES	Pf gametocyte	ROMK primary	Calb biofilm kill	ROMK hit retest
Cc1cc(/C=C2\SC(=S)NC2=O)c(C)n1-c1ccc(O)cc1	-9	-4.4*	19	·
O=C(CCNS(=O)(=O)c1ccccc1)Nc1ccccc1	-1	·	·	·
CC(=O)Nc1ccc(C(C#N)c2ccccc2)cc1 (centres undefined)	-5	0.43	15	·
O=C(c1cccc([N+](=O)[O-])c1)c1ccccn1	-16	·	12	?
O=C(c1cnn2c(C(F)F)cc(-c3ccccc3)nc12)N1CCCCC1c1cccnc1 (centres undefined)	0	0.47	7	·
Cc1ccc(S(=O)(=O)N(C)c2ccc(C(=O)N3CCN(Cc4ccc5c(c4)OCO5)CC3)cc2)cc1	29	-5*	·	0.063*
CC1(C)CC(/C=C/c2ccccc2)=Nc2ccccc2N1	-17	·	2	0.036*
COc1ccccc1C1CCN(c2ccc([N+](=O)[O-])c(OC)c2)CC1	-9	·	10	·
C=CCOc1cccc(C2c3c(oc4ccc(F)cc4c3=O)C(=O)N2CCCN2CCOCC2)c1 (centres undefined)	·	·	3	·
COc1cc(CN(C)Cc2cccc3ccccc23)cc([N+](=O)[O-])c1O	1	·	·	·
COc1ccc(CNCc2cn(-c3cccc(F)c3)nc2-c2ccc(C)o2)cc1	-1	-0.56	18	·
CCCNC(=O)c1ccc2snnc2c1	-4	0.34	14	·
COc1cccc(CNC(=O)CSc2ccc(-c3cccs3)nn2)c1	1	0.18	14	·
COc1ccccc1Oc1ccc(S(=O)(=O)NCc2ccccn2)cc1	·	-2.7*	·	0.073
CC(=O)Cn1ncc(Br)c(Br)c1=O	-11	1	16	·
CCOc1ccc2nnnn2n1	-4	0.58	·	·
